From ChEMBL document CHEMBL4334465, “SAR Studies on Aromatic Acylhydrazone-Based Inhibitors of Fungal Sphingolipid Synthesis as Next-Generation Antifungal Agents” (J Med Chem, 2019)
≈ marks a conversion by molar mass, not a printed value.

What was measured:
Cryptococcus neoformans [1] = assay: Antifungal activity against Cryptococcus neoformans H99 measured after 24 to 72 hrs; format: functional; settings: var grubii H99
Procedure, shortened: (§1)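 Modified CLSI broth microdilution with inoculum per M27A3. Compounds were serially diluted 32 to 0.03 μg/mL. Media: C. neoformans in HEPES-buffered YNB without amino acids (pH 7.0, 2% glucose); Candida strains in YNB without ammonium sulfate or amino acids plus 1% asparagine (pH 7.0, 2% glucose); A. fumigatus in RPMI (pH 7.0, 2% glucose).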

Cryptococcus neoformans [2] = assay: Fungicidal activity against Cryptococcus neoformans H99 measured after 72 hrs by time-kill assay; format: functional, var grubii H99
Procedure, shortened: (§2)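 Overnight C. neoformans washed in PBS and resuspended in HEPES-buffered YNB, pH 7.4. 2 × 10⁴ cells exposed to a range of drug concentrations in 10 mL with 0.5% DMSO final, at 37°C, 5% CO₂, shaking at 200 rpm. Aliquots sampled over 96 h, diluted and plated on YPD; CFU counted after 48 h at 30°C.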

A549 = assay: Cytotoxicity against human A549 cells after 24 to 48 hrs by MTT assay; format: functional; settings: read-out: LD50 (the source's name)
Procedure, shortened: (§3)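 A549 and HepG2 kept in DMEM with 10% FBS and 1% pen-strep. At passage 7, seeded at 10⁵ cells/well and allowed to adhere 14 h. Compound added at 0.03–128 μg/mL, untreated wells as controls. Incubation 37°C, 5% CO₂ for 24 or 48 h. MTT (5 mg/mL in PBS) added for 4 h, formazan dissolved in DMSO, OD570.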

HepG2 = assay: Cytotoxicity against human HepG2 cells after 24 to 48 hrs by MTT assay; format: functional; settings: read-out: LD50 (the source's name); procedure, shortened: as §3
[3] = Selectivity index, ratio of LD50 for human A549 cells to MIC80 for Cryptococcus neoformans H99; format: toxicity; settings: read-out: Selectivity Index
Procedure, shortened: (§4)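 SI = LD₅₀/MIC₈₀. Cytotoxicity: A549 or HepG2 cells (DMEM, 10% FBS, passage 7, 10⁵ cells/well) adhered 14 h, then exposed to 0.03–128 μg/mL for 24 or 48 h at 37°C, 5% CO₂; MTT 4 h, formazan dissolved in DMSO, read at 570 nm. MIC₈₀ against C. neoformans from broth microdilution in HEPES-buffered YNB, pH 7.0.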

[4] = Selectivity index, ratio of LD50 for human HepG2 cells to MIC80 for Cryptococcus neoformans H99; format: toxicity; settings: read-out: Selectivity Index; procedure, shortened: as §4
Cryptococcus neoformans [5] = assay: Antifungal activity against Cryptococcus neoformans H99 assessed as FICI in presence of fluconazole; format: functional, var grubii H99
Procedure, shortened: (§5)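 Checkerboard combination scored by fractional inhibitory concentration index. Acylhydrazone serially diluted 16 to 0.015 μg/mL (11 dilutions). Partner drug in seven dilutions: fluconazole 12 to 0.19 μg/mL, amphotericin B 5 to 0.078 μg/mL, caspofungin, itraconazole or voriconazole 8 to 0.007 μg/mL.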

Candida albicans [6] = assay: Antifungal activity against Candida albicans measured after 24 to 72 hrs; format: functional; procedure, shortened: as §1
[Candida] auris [7] = Antifungal activity against Candida auris measured after 24 to 72 hrs; format: functional; settings: Candidozyma auris; procedure, shortened: as §1
Pichia kudriavzevii [8] = assay: Antifungal activity against Candida krusei measured after 24 to 72 hrs; format: functional
Procedure, shortened: (§6)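 MIC by modified CLSI broth microdilution. Candida strains grown in YNB without ammonium sulfate or amino acids with 1% asparagine, pH 7.0, 2% glucose. Inoculum per CLSI M27A3. Compound serially diluted 32 to 0.03 μg/mL. Incubation 37°C, 5% CO₂, 24–72 h, then OD450. MIC80 taken as the lowest concentration giving 80% growth inhibition versus untreated control.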

Pichia kudriavzevii [9] = assay: Antifungal activity against multi-drug resistant Candida krusei measured after 24 to 72 hrs; format: functional; procedure, shortened: as §6
Candida parapsilosis [10] = assay: Antifungal activity against Candida parapsilosis measured after 24 to 72 hrs; format: functional; settings: Lodderomyces parapsilosis; procedure, shortened: as §1
Aspergillus fumigatus [11] = assay: Antifungal activity against Aspergillus fumigatus measured after 24 to 72 hrs; format: functional; procedure, shortened: as §1
Candida albicans [12] = assay: Antifungal activity against Candida albicans assessed as FICI in presence of fluconazole; format: functional; procedure, shortened: as §5
Pichia kudriavzevii [13] = assay: Antifungal activity against fluconazole-resistant Candida krusei assessed as FICI in presence of fluconazole; format: functional
Procedure, shortened: (§7)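 Checkerboard in 96-well plate. Test compound diluted 16 to 0.015 μg/mL (11 dilutions) against the partner drug in seven dilutions: fluconazole 12 to 0.19 μg/mL, caspofungin, itraconazole or voriconazole 8 to 0.007 μg/mL. Fractional inhibitory concentration index (FICI) calculated from the combinations.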

Pichia kudriavzevii [14] = assay: Antifungal activity against Candida krusei 6258 assessed as FICI in presence of fluconazole; format: functional; procedure, shortened: as §5
[Candida] auris [15] = Antifungal activity against Candida auris assessed as FICI in presence of fluconazole; format: functional, Candidozyma auris; procedure, shortened: as §5
Candida parapsilosis [16] = assay: Antifungal activity against Candida parapsilosis assessed as FICI in presence of fluconazole; format: functional; procedure, shortened: as §5
Aspergillus fumigatus [17] = assay: Antifungal activity against Aspergillus fumigatus assessed as FICI in presence of fluconazole; format: functional; procedure, shortened: as §5
Cryptococcus neoformans [18] = assay: Antifungal activity against Cryptococcus neoformans H99 assessed as FICI in presence of voriconazole; format: functional, var grubii H99; procedure, shortened: as §5
Candida albicans [19] = assay: Antifungal activity against Candida albicans assessed as FICI in presence of voriconazole; format: functional; procedure, shortened: as §5
Pichia kudriavzevii [20] = assay: Antifungal activity against fluconazole-resistant Candida krusei assessed as FICI in presence of voriconazole; format: functional; procedure, shortened: as §7
Pichia kudriavzevii [21] = assay: Antifungal activity against Candida krusei 6258 assessed as FICI in presence of voriconazole; format: functional; procedure, shortened: as §5
[Candida] auris [22] = Antifungal activity against Candida auris assessed as FICI in presence of voriconazole; format: functional, Candidozyma auris; procedure, shortened: as §5
Candida parapsilosis [23] = assay: Antifungal activity against Candida parapsilosis assessed as FICI in presence of voriconazole; format: functional; procedure, shortened: as §5
Aspergillus fumigatus [24] = assay: Antifungal activity against Aspergillus fumigatus assessed as FICI in presence of voriconazole; format: functional; procedure, shortened: as §5
Cryptococcus neoformans [25] = assay: Antifungal activity against Cryptococcus neoformans H99 assessed as FICI in presence of itraconazole; format: functional, var grubii H99; procedure, shortened: as §5
Candida albicans [26] = assay: Antifungal activity against Candida albicans assessed as FICI in presence of itraconazole; format: functional; procedure, shortened: as §5
Pichia kudriavzevii [27] = assay: Antifungal activity against fluconazole-resistant Candida krusei assessed as FICI in presence of itraconazole; format: functional; procedure, shortened: as §7
Pichia kudriavzevii [28] = assay: Antifungal activity against Candida krusei 6258 assessed as FICI in presence of itraconazole; format: functional; procedure, shortened: as §5
[Candida] auris [29] = Antifungal activity against Candida auris assessed as FICI in presence of itraconazole; format: functional, Candidozyma auris; procedure, shortened: as §5
Candida parapsilosis [30] = assay: Antifungal activity against Candida parapsilosis assessed as FICI in presence of itraconazole; format: functional; procedure, shortened: as §5
Aspergillus fumigatus [31] = assay: Antifungal activity against Aspergillus fumigatus assessed as FICI in presence of itraconazole; format: functional; procedure, shortened: as §5
Candida albicans [32] = assay: Antifungal activity against Candida albicans assessed as FICI in presence of caspofungin; format: functional; procedure, shortened: as §5
Pichia kudriavzevii [33] = assay: Antifungal activity against fluconazole-resistant Candida krusei assessed as FICI in presence of caspofungin; format: functional; procedure, shortened: as §7
Pichia kudriavzevii [34] = assay: Antifungal activity against Candida krusei 6258 assessed as FICI in presence of caspofungin; format: functional; procedure, shortened: as §5
[Candida] auris [35] = Antifungal activity against Candida auris assessed as FICI in presence of caspofungin; format: functional, Candidozyma auris; procedure, shortened: as §5
Candida parapsilosis [36] = assay: Antifungal activity against Candida parapsilosis assessed as FICI in presence of caspofungin; format: functional; procedure, shortened: as §5
Cryptococcus neoformans [37] = assay: Antifungal activity against Cryptococcus neoformans H99 assessed as FICI in presence of amphotericin B; format: functional, var grubii H99; procedure, shortened: as §5
Cryptococcus neoformans [38] = assay: Fungicidal activity against Cryptococcus neoformans H99 measured up to 96 hrs by time-kill assay; format: functional, organism-based; settings: var grubii H99; procedure, shortened: as §2

O=C(N/N=C/c1cc(Br)ccc1O)c1ccc(Br)cc1Br
MIC80 (Cryptococcus neoformans [1]): 0.06 µg/mL (≈ 0.126 µM) | MFC100 (Cryptococcus neoformans [2]): 0.06 µg/mL (≈ 0.126 µM) | CC50 (A549): 64 µg/mL (≈ 134 µM) | CC50 (HepG2): 64 µg/mL (≈ 134 µM) | selectivity ratio [3]: 1070 | selectivity ratio [4]: 1070 | fractional inhibitory concentration index (FICI) (Cryptococcus neoformans [5]): 0.065 | MIC80 (Candida albicans [6]): > 16 µg/mL | MIC80 ([Candida] auris [7]): > 16 µg/mL | MIC80 (Pichia kudriavzevii [8]): 8 µg/mL (≈ 16.8 µM) | MIC80 (Pichia kudriavzevii [9]): > 16 µg/mL | MIC80 (Candida parapsilosis [10]): 8 µg/mL (≈ 16.8 µM) | MIC80 (Aspergillus fumigatus [11]): > 16 µg/mL | fractional inhibitory concentration index (FICI) (Candida albicans [12]): 2 | fractional inhibitory concentration index (FICI) (Pichia kudriavzevii [13]): 2 | fractional inhibitory concentration index (FICI) (Pichia kudriavzevii [14]): 1.002 | fractional inhibitory concentration index (FICI) ([Candida] auris [15]): 2 | fractional inhibitory concentration index (FICI) (Candida parapsilosis [16]): 1.015 | fractional inhibitory concentration index (FICI) (Aspergillus fumigatus [17]): 2 | fractional inhibitory concentration index (FICI) (Cryptococcus neoformans [18]): 0.072 | fractional inhibitory concentration index (FICI) (Candida albicans [19]): 0.256 | fractional inhibitory concentration index (FICI) (Pichia kudriavzevii [20]): 1.063 | fractional inhibitory concentration index (FICI) (Pichia kudriavzevii [21]): 1.06 | fractional inhibitory concentration index (FICI) ([Candida] auris [22]): 1.125 | fractional inhibitory concentration index (FICI) (Candida parapsilosis [23]): 0.135 | fractional inhibitory concentration index (FICI) (Aspergillus fumigatus [24]): 0.515 | fractional inhibitory concentration index (FICI) (Cryptococcus neoformans [25]): 0.072 | fractional inhibitory concentration index (FICI) (Candida albicans [26]): 0.128 | fractional inhibitory concentration index (FICI) (Pichia kudriavzevii [27]): 0.375 | fractional inhibitory concentration index (FICI) (Pichia kudriavzevii [28]): 2.015 | fractional inhibitory concentration index (FICI) ([Candida] auris [29]): 1.016 | fractional inhibitory concentration index (FICI) (Candida parapsilosis [30]): 2.098 | fractional inhibitory concentration index (FICI) (Aspergillus fumigatus [31]): 0.484 | fractional inhibitory concentration index (FICI) (Candida albicans [32]): 0.502 | fractional inhibitory concentration index (FICI) (Pichia kudriavzevii [33]): 2 | fractional inhibitory concentration index (FICI) (Pichia kudriavzevii [34]): 1.002 | fractional inhibitory concentration index (FICI) ([Candida] auris [35]): 2 | fractional inhibitory concentration index (FICI) (Candida parapsilosis [36]): 1.5 | fractional inhibitory concentration index (FICI) (Cryptococcus neoformans [37]): 0.086 | Activity (Cryptococcus neoformans [38]): Dose-dependent effect
